Experimental data taken from ChEMBL document CHEMBL1122506, “Cardiac-slowing amidines containing the 3-thioindone group. Potential antianginal agents” (1983).

Assays:
Canis familiaris [1] = test: Change in heart rate at the above D50 dose in conscious dogs; format: functional, Canis lupus familiaris
In short: (§1)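 Triazine tachycardia in conscious dogs: carotid artery and jugular vein catheterized with heparinized saline; 18 h after surgery, triazine vasodilator U20388 12 mg/kg po; about 1 h later, dog in sling with arterial pressure and ECG monitored. Test agent infused iv at 0.8 (mg/kg)/min to 30 mg/kg total. D50 = dose giving 50% of maximal slowing in that animal; ΔHR50 = heart-rate change at D50; CS index = %ΔHR50/D50.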

Canis familiaris [2] = test: Dose required to achieve 50 % of maximal cardiac slowing in triazine tachycardia test in conscious dog; format: functional, Canis lupus familiaris; in short: as §1
Canis familiaris [3] = organism: Canis familiaris; test: Cardiac slowing index was measured for potency and efficacy; format: functional, Canis lupus familiaris; in short: as §1
Canis familiaris [4] = organism: Canis familiaris; test: Percent decrease from initial heart rate (percent delta HR50/HR0 x 100) in dogs; format: functional, Canis lupus familiaris; in short: as §1
Canis familiaris [5] = organism: Canis familiaris; test: Relative activity (fraction of the most active compound 24) was determined; format: functional, Canis lupus familiaris
Canis familiaris [6] = test: Myocardial depression in anesthetized, ganglion-blocked dog; Moderate activity.
Canis familiaris [7] = test: Myocardial depression rating in anesthetized, ganglion-blocked dog; Weak activity.
Canis familiaris [8] = test: Evaluated for the heart rate at dose 2.5 mg/kg in 4 animals by glucagon-induced tachycardia test; format: functional, Canis lupus familiaris
Canis familiaris [9] = test: Evaluated for the heart rate at dose 1.0 mg/kg in 4 animals by glucagon-induced tachycardia test; format: functional, Canis lupus familiaris
Canis familiaris [10] = test: Evaluated for the heart rate at dose 5.0 mg/kg in 4 animals by aminophylline-induced sinus tachycardia test; format: functional, Canis lupus familiaris
Canis familiaris [11] = test: Evaluated for the heart rate at dose 2.5 mg/kg in 4 animals by aminophylline-induced sinus tachycardia test; format: functional, Canis lupus familiaris
Canis familiaris [12] = test: Evaluated for the heart rate at dose 2.5 mg/kg in 4 animals by poldine tachycardia test; format: functional, Canis lupus familiaris
In short: (§2)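 Poldine tachycardia: dogs prepared surgically as in the triazine method; poldine methyl sulfate 0.5 mg/kg iv, then 30 min later test agent in increasing doses (0.5/1.0/2.5 mg/kg) at 30-min intervals; read-out is the maximum percent decrease in heart rate at each dose.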

Canis familiaris [13] = test: Evaluated for the heart rate at dose 0.5 mg/kg in 4 animals by poldine tachycardia test; format: functional, Canis lupus familiaris; in short: as §2
Canis familiaris [14] = test: Evaluated for the heart rate at dose 1.0 mg/kg in 4 animals by aminophylline-induced sinus tachycardia test; format: functional, Canis lupus familiaris
Canis familiaris [15] = test: Evaluated for the heart rate at dose 1.0 mg/kg in 4 animals by poldine tachycardia test; format: functional, Canis lupus familiaris; in short: as §2

SMILES	Delta HR50 (Canis familiaris [1])	D50 (Canis familiaris [2])	CS index (Canis familiaris [3])	Delta HR50 (Canis familiaris [4])	Relative activity (Canis familiaris [5])	MD (Canis familiaris [6])	MD (Canis familiaris [7])	Max decrease in heart rate (Canis familiaris [8])	Max decrease in heart rate (Canis familiaris [9])	Max decrease in heart rate (Canis familiaris [10])	Max decrease in heart rate (Canis familiaris [11])	Max decrease in heart rate (Canis familiaris [12])	Max decrease in heart rate (Canis familiaris [13])	Max decrease in heart rate (Canis familiaris [14])	Max decrease in heart rate (Canis familiaris [15])
C#CCn1cc(CC/N=C2/CCCN2C)c2ccccc21	-47 beats min-1	1.5 mg/kg	14.9	22.3%	0.46	3	–	–	–	–	–	–	–	–	–
CN1CCC/C1=N\CCSc1cn(C2C=CCCC2)c2ccccc12 (configuration not stated)	-52 beats min-1	1.9 mg/kg	10.9	20.8%	0.34	3.5	–	–	–	–	–	–	–	–	–
Cc1[nH]c2ccccc2c1SCCNC1=NCCN1C	-37 beats min-1	2.6 mg/kg	7.5	19.5%	0.23	–	2.5	–	–	–	–	–	–	–	–
CN1CCN=C1NCCSc1c[nH]c2ccccc12	-38 beats min-1	2.9 mg/kg	6.9	19.9%	0.22	–	2	–	–	–	–	–	–	–	–
CCn1cc(SCCCC/N=C2\CCCN2C)c2ccccc21	-33 beats min-1	0.7 mg/kg	22.8	16%	0.71	3.5	–	–	–	–	–	–	–	–	–
CN1CCCCC/C1=N\CCSc1c[nH]c2ccccc12	-38 beats min-1	14.1 mg/kg	1.3	18.5%	0.04	–	–	–	–	–	–	–	–	–	–
C=CCn1cc(SCC/N=C2\CCCN2C)c2ccccc21	-52 beats min-1	1 mg/kg	22.2	22.2%	0.69	–	2	–	–	–	–	–	–	–	–
CN1CCC/C1=N\CCCCSc1c[nH]c2ccccc12	-42 beats min-1	2 mg/kg	10	20%	0.31	3	–	–	–	–	–	–	–	–	–
CN1CCCN=C1NCCSc1c[nH]c2ccccc12	-38 beats min-1	6.4 mg/kg	3.1	20%	0.1	–	–	–	–	–	–	–	–	–	–
CCc1ccc2[nH]cc(SCC/N=C3\CCCN3C)c2c1	-21 beats min-1	8.6 mg/kg	1.8	15.5%	0.06	–	–	–	–	–	–	–	–	–	–
CC(=NCCSc1c[nH]c2ccccc12)N(C)C	-50 beats min-1	2 mg/kg	11.5	23%	0.36	–	2	–	–	–	–	–	–	–	–
CN1CCN=C1NCCc1c[nH]c2ccccc12	-47 beats min-1	9.7 mg/kg	2.1	20.5%	0.06	–	2	–	–	–	–	–	–	–	–
C#CCn1c(C)c(SCC/N=C2\CCCN2C)c2ccccc21	-20 beats min-1	5.5 mg/kg	3.4	18.5%	0.11	–	–	–	–	–	–	–	–	–	–
CC(CSc1c[nH]c2ccccc12)/N=C1\CCCN1C (configuration not stated)	-46 beats min-1	2.7 mg/kg	8.9	24%	0.28	3.5	–	–	–	–	–	–	–	–	–
CN1CCC/C1=N\CCSc1cn(Cc2ccco2)c2ccccc12	-42 beats min-1	2.6 mg/kg	8.6	22.4%	0.27	3.5	–	–	–	–	–	–	–	–	–
C=CCn1cc(CC/N=C2/CCCN2C)c2ccccc21	-26 beats min-1	1.2 mg/kg	12.2	14.7%	0.38	–	–	–	–	–	–	–	–	–	–
C=CCN1CCC/C1=N\CCSc1c[nH]c2ccccc12	-22 beats min-1	0.7 mg/kg	17.7	12.4%	0.55	–	–	–	–	–	–	–	–	–	–
C=C(C)Cn1cc(SCC/N=C2\CCCN2C)c2ccccc21	-42 beats min-1	4.4 mg/kg	4.5	20%	0.14	–	2.5	–	–	–	–	–	–	–	–
Cc1c(SCC/N=C2\CCCN2C)c2ccccc2n1C	-21 beats min-1	0.9 mg/kg	13.9	12.5%	0.43	3.5	–	–	–	–	–	–	–	–	–

SMILES	Delta HR50 (Canis familiaris [1])	D50 (Canis familiaris [2])	CS index (Canis familiaris [3])	Delta HR50 (Canis familiaris [4])	Relative activity (Canis familiaris [5])	MD (Canis familiaris [6])	MD (Canis familiaris [7])	Max decrease in heart rate (Canis familiaris [8])	Max decrease in heart rate (Canis familiaris [9])	Max decrease in heart rate (Canis familiaris [10])	Max decrease in heart rate (Canis familiaris [11])	Max decrease in heart rate (Canis familiaris [12])	Max decrease in heart rate (Canis familiaris [13])	Max decrease in heart rate (Canis familiaris [14])	Max decrease in heart rate (Canis familiaris [15])
C#CCn1cc(SCC/N=C2\CCCN2C)c2ccccc21	-46 beats min-1	1.1 mg/kg	19.6	21.6%	0.61	–	2.5	–	–	–	–	–	–	–	–
Cc1[nH]c2ccccc2c1SCC/N=C1\CCCCN1C	-24 beats min-1	2 mg/kg	7.1	14.3%	0.22	3	–	–	–	–	–	–	–	–	–
CN1CCC/C1=N/CCc1c[nH]c2ccccc12	-28 beats min-1	3.4 mg/kg	4.7	16%	0.15	–	2	–	–	–	–	–	–	–	–
CC(C)n1cc(SCC/N=C2\CCCN2C)c2ccccc21	-31 beats min-1	1 mg/kg	19.1	19.1%	0.6	–	2	39%	23%	47%	33%	55%	15%	16%	38%
c1ccc(N2CCC/C2=N\CCSc2c[nH]c3ccccc23)cc1	-40 beats min-1	0.6 mg/kg	32	19.2%	1	–	2.5	–	–	–	–	–	–	–	–
CN1CCC/C1=N\CCSc1cn(CC2CC2)c2ccccc12	-60 beats min-1	1.4 mg/kg	18.2	25.5%	0.57	–	2.5	–	–	–	–	–	–	–	–
Cc1[nH]c2ccc(Cl)cc2c1SCC/N=C1\CCCN1C	-33 beats min-1	2.3 mg/kg	7.5	17.2%	0.23	3	–	–	–	–	–	–	–	–	–
CN1CCC/C1=N/CCc1cn(Cc2ccccc2)c2ccccc12	-52 beats min-1	2.6 mg/kg	9.3	24.3%	0.29	–	–	–	–	–	–	–	–	–	–
COc1ccc2[nH]cc(SCC/N=C3\CCCN3C)c2c1	-39 beats min-1	2.3 mg/kg	7.7	17.8%	0.24	–	2	–	–	–	–	–	–	–	–
COCCn1cc(SCC/N=C2\CCCN2C)c2ccccc21	-33 beats min-1	1.5 mg/kg	11.7	17.6%	0.37	2.5	–	–	–	–	–	–	–	–	–
CN1CCC/C1=N\CCSc1cn(Cc2ccccc2)c2ccccc12	–	–	–	–	–	3	–	–	–	–	–	–	–	–	–
CN1CCC/C1=N/CCCSc1c[nH]c2ccccc12	-46 beats min-1	3.8 mg/kg	5.4	20.4%	0.17	3	–	–	–	–	–	–	–	–	–
c1ccc2c(SCCNC3=NCCC3)c[nH]c2c1	-51 beats min-1	3.7 mg/kg	6.2	23%	0.19	–	–	–	–	–	–	–	–	–	–
CCN1CC(CC/N=C2\CCCN2C)c2ccccc21 (configuration not stated)	-45 beats min-1	3.3 mg/kg	5.6	18.4%	0.17	–	2	–	–	–	–	–	–	–	–
C=CCCn1cc(SCC/N=C2\CCCN2C)c2ccccc21	-33 beats min-1	1.1 mg/kg	14.7	16.2%	0.46	3	–	–	–	–	–	–	–	–	–
CN1CCCC/C1=N\CCSc1c[nH]c2ccccc12	-51 beats min-1	3 mg/kg	7.5	22.4%	0.23	–	2.5	–	–	–	–	–	–	–	–
CN1CCC/C1=N\CCSc1cn(C2CCCC2)c2ccccc12	-40 beats min-1	2.7 mg/kg	7.8	21%	0.24	3	–	–	–	–	–	–	–	–	–
CN1CCC/C1=N\CCSc1c[nH]c2ccc(Cl)cc12	-32 beats min-1	3.5 mg/kg	4.6	16.2%	0.14	–	2	–	–	–	–	–	–	–	–
